Measurements reported in ChEMBL document CHEMBL2440062, “New nucleotide-competitive non-nucleoside inhibitors of terminal deoxynucleotidyl transferase: discovery, characterization, and crystal structure in complex with the target” (J Med Chem, 2013).
The source made the active and inactive calls. The calls are words filed in the database; no cut-off is given here.

Experiments:
DNA polymerase beta = DNA polymerase beta (Homo sapiens, UniProt P06746); assay: Inhibition of human recombinant DNA polymerase beta
[1] = molecular target: T1, DNA nucleotidylexotransferase (Homo sapiens, UniProt P04053); assay: Competitive inhibition of human TdT using TTP as substrate
Procedure, shortened: (§1)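 TdT was from Trevigen. TCA-precipitated radioactivity was counted. ID50 came from dose–response fitting. For kinetics, DNA or dNTP was varied at increasing inhibitor, and Ki was obtained via Cheng–Prusoff for a competitive model.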

[2] = molecular target: T2, DNA polymerase lambda (Homo sapiens) (UniProt Q9UGP5); assay: Inhibition of human recombinant full length DNA polymerase lambda TdT-like activity using [3H]dNTP as substrate after 10 mins by scintillation counting analysis
T2 sequence (whole entry): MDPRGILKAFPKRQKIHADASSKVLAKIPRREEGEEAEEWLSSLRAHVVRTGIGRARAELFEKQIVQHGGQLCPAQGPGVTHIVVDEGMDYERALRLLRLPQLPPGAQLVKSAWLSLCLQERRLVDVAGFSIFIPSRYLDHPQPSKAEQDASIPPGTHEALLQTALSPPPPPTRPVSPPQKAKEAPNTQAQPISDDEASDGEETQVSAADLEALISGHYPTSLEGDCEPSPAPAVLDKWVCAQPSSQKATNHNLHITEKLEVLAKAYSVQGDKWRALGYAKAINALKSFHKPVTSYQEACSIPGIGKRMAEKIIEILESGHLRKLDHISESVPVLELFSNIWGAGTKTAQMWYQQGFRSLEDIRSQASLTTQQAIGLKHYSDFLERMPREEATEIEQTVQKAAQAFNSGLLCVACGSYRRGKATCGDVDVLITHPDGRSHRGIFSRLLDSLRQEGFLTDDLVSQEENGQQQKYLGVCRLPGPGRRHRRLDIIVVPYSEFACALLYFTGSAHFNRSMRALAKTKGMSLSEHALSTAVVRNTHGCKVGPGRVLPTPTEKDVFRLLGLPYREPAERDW
Procedure, shortened: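 Full-length recombinant human pol λ (>90% pure) was tested for template-independent activity. Acid-insoluble radioactivity was counted, and ID50 came from dose–response fitting.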

Homo sapiens [3] = organism: Homo sapiens; assay: Binding affinity to human TdT/DNA/dNTP ternary complex
Procedure, shortened: (§2)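 Association (kon) and dissociation (koff) rates measured for binding to binary enzyme–DNA and ternary enzyme–DNA–dNTP complexes of TdT.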

MOLT-4 [4] = assay: Upregulation of p53 protein expression in human MOLT4 cells overexpressing TdT at IC50 after 30 hrs by Western blot analysis; type: functional, cell-based
Procedure, shortened: (§3)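 1 × 10^6 cells were incubated with or without compound, then lysed in cold buffer (50 mM Tris, 150 mM NaCl, 10 mM EDTA, 1% Triton) with protease inhibitors. Equal protein was run on 8–12% SDS-PAGE and blotted to nitrocellulose. Membranes were probed overnight at 4 °C with antibodies to cyclin E2, cyclin A, p53 or caspase 3, detected by HRP/ECL, and normalized to actin by densitometry.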

MOLT-4 [5] = assay: Cytotoxicity against human MOLT4 cells overexpressing TdT assessed as growth inhibition after 24 to 48 hrs by MTT assay; type: functional, cell-based
Procedure, shortened: (§4)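 MOLT-4 cells were grown in RPMI-1640 and HeLa cells in DMEM, with 10% FCS at 37 °C. Cells were seeded at 10^5 per well, given 24 h to attach, then exposed to compounds (0.1–100 range) for 24 or 48 h. MTT at 1 mg/mL was added for 2 h at 37 °C, formazan was dissolved in DMSO, and absorbance read at 550 nm versus 0.5% DMSO vehicle. IC50 was obtained by regression, in triplicate.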

[6] = molecular target: T2, DNA polymerase lambda (Homo sapiens); assay: Inhibition of human recombinant full length DNA polymerase lambda using [3H]dTTP as substrate and 10 poly(dA)/oligo(dT) as template-primer after 15 mins by scintillation counting analysis
Procedure, shortened: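 Recombinant full-length human pol λ at 50 nM was assayed with 0.2 μM poly(dA)/oligo(dT)10:1 (3′-OH ends) and 5 μM [3H]dTTP (5 Ci/mmol). Incubation was 15 min at 37 °C. TCA precipitates were scintillation counted.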

MOLT-4 [7] = assay: Downregulation of cyclin A protein expression in human MOLT4 cells overexpressing TdT at 30 to 50 uM by Western blot analysis; type: functional, cell-based; procedure, shortened: as §3
MOLT-4 [8] = assay: Cell cycle arrest in human MOLT4 cells overexpressing TdT assessed as accumulation at S phase at 30 uM after 24 hrs by propidium iodide staining-based FACS flow cytometric analysis relative to vehicle-treated control; type: functional
Procedure, shortened: (§5)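 Cells at 2.5 × 10^5 cells/mL were treated 24 h with compound or vehicle. They were washed in PBS, trypsinized, and stained 30 min at 4 °C in the dark with 0.1% sodium citrate, 0.1% Triton X-100 and propidium iodide. Analysis was by FACScan flow cytometry, giving the percentage of cells in G0/G1, S and G2/M.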

HeLa [9] = assay: Cell cycle arrest in TdT-deficient human HeLa cells at 30 uM after 24 hrs by propidium iodide staining-based FACS flow cytometric analysis; type: ADME; procedure, shortened: as §5
MOLT-4 [10] = assay: Cell cycle arrest in human MOLT4 cells overexpressing TdT assessed as decrease of cells in G1 phase at 30 uM after 24 hrs by propidium iodide staining-based FACS flow cytometric analysis relative to vehicle-treated control; type: functional; parameters: scale not given: the % may be the effect or the level left; procedure, shortened: as §5
HeLa [11] = assay: Induction of apoptosis in TdT-deficient human HeLa cells assessed as caspase-3 cleavage by Western blot analysis; type: cell-based; procedure, shortened: as §3
[12] = molecular target: T1, DNA nucleotidylexotransferase; assay: Non-competitive inhibition of human TdT using 3'-OH as substrate
HeLa [13] = assay: Cytotoxicity against TdT-deficient human HeLa cells assessed as growth inhibition after 24 to 48 hrs by MTT assay; type: cell-based; procedure, shortened: as §4
MOLT-4 [14] = assay: Induction of apoptosis in human MOLT4 cells overexpressing TdT assessed as caspase-3 cleavage by Western blot analysis; type: functional, cell-based; procedure, shortened: as §3
[15] = molecular target: T1, DNA nucleotidylexotransferase; assay: Inhibition of human recombinant TdT using [3H]dNTP as substrate after 10 mins by scintillation counting analysis; procedure, shortened: as §1
Homo sapiens [16] = organism: Homo sapiens; assay: Binding affinity to human TdT/DNA binary complex; procedure, shortened: as §2
MOLT-4 [17] = assay: Downregulation of cyclin A protein expression in human MOLT4 cells overexpressing TdT at 30 uM by Western blot analysis; type: functional, cell-based; procedure, shortened: as §3

T1 sequence (P04053 whole entry): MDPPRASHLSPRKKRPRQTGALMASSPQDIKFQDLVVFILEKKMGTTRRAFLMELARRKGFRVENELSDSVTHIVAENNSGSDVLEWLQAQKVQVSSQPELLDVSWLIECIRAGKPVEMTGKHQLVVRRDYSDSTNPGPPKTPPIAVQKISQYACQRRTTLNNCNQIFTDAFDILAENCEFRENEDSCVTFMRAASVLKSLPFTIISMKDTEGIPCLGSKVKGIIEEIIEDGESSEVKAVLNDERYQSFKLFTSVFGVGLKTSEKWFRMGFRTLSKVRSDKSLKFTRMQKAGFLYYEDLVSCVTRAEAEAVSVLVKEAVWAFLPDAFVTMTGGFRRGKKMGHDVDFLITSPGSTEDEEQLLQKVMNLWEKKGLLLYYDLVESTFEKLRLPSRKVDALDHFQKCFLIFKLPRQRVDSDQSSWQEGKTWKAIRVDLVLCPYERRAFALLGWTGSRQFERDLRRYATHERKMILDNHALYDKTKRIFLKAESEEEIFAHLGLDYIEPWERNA

| Structure (SMILES) | IC50 (DNA polymerase beta) | Ki [1] | ID50 [2] | inhibition (Homo sapiens [3]) | Activity (MOLT-4 [4]) | IC50 (MOLT-4 [5]) | ID50 [6] | Activity (MOLT-4 [7]) | Activity (MOLT-4 [8]) | Activity (HeLa [9]) | Activity (MOLT-4 [10]) | Activity (HeLa [11]) | Ki [12] | IC50 (HeLa [13]) | Activity (MOLT-4 [14]) | ID50 [15] | inhibition (Homo sapiens [16]) | Activity (MOLT-4 [17]) |
| --- | --- | --- | --- | --- | --- | --- | --- | --- | --- | --- | --- | --- | --- | --- | --- | --- | --- | --- |
| CCOC(=O)C(=O)CC(=O)/C=C/c1cc(C(=O)c2ccc(C#N)cc2)c[nH]1 | > 40 µM | 1.5 µM | > 40 µM | inactive | Active | 30 µM | > 40 µM | Active | 44% | Non-toxic | 30% | Non-toxic | 1.7 µM | > 40 µM | Active | 4.7 µM | Active |  |
| O=C(/C=C/c1cn(-c2ccc(O)cc2)c2ccccc12)CC(=O)C(=O)O | > 40 µM |  | > 40 µM |  |  | > 40 µM | > 40 µM |  |  |  |  |  |  | > 40 µM |  | 5.2 µM |  |  |
| O=C(/C=C/c1cc(C(=O)c2ccc(F)cc2)c[nH]1)CC(=O)C(=O)O | > 40 µM |  | 40 µM |  |  | > 40 µM | > 40 µM |  |  |  |  |  |  | > 40 µM |  | 0.58 µM |  |  |
| O=C(/C=C/c1cc(C(=O)c2cccc(F)c2)c[nH]1)CC(=O)C(=O)O | > 40 µM |  | 35 µM |  |  | > 40 µM | > 40 µM |  |  |  |  |  |  | > 40 µM |  | 0.78 µM |  |  |
| O=C(/C=C/c1cc(C(=O)c2ccccc2)cn1Cc1ccc(F)cc1)CC(=O)C(=O)O | 40 µM |  | > 40 µM |  | Active | 9 µM | > 40 µM |  | 44% | Non-toxic | 30% | Non-toxic |  | > 40 µM | Active | 9.5 µM |  | Active |
| O=C(/C=C/c1cn(-c2ccc(Cl)cc2)c2ccccc12)CC(=O)C(=O)O | > 40 µM |  | > 40 µM |  |  | 27 µM | 9 µM |  |  |  |  |  |  | > 40 µM |  | 31 µM |  |  |
| N#Cc1ccc(Cn2cc(/C=C/C(=O)CC(=O)C(=O)O)c3ccccc32)cc1 | 40 µM |  | 34 µM |  |  | > 40 µM | > 40 µM |  |  |  |  |  |  | > 40 µM |  | 1.4 µM |  |  |
| N#Cc1ccc(Cn2cc(C(=O)c3ccccc3)cc2/C=C/C(=O)CC(=O)C(=O)O)cc1 | 40 µM |  | > 40 µM |  |  | 40 µM | > 40 µM |  |  |  |  |  |  | > 40 µM |  | 6.8 µM |  |  |
| O=C(/C=C/c1cc(C(=O)c2ccccc2F)c[nH]1)CC(=O)C(=O)O | > 40 µM | 0.5 µM | 27 µM | inactive |  | 20 µM | > 40 µM |  |  |  |  |  | 0.4 µM | > 40 µM |  | 1.7 µM | Active |  |
| CC(C)CCn1cc(/C=C/C(=O)CC(=O)C(=O)O)c2ccccc21 | > 40 µM |  | > 40 µM |  |  | 20 µM | > 40 µM |  |  |  |  |  |  | > 80 µM |  | 16.3 µM |  |  |
| N#Cc1ccc(C(=O)c2c[nH]c(/C=C/C(=O)CC(=O)C(=O)O)c2)cc1 | > 40 µM |  | 40 µM |  |  | > 40 µM | > 40 µM |  |  |  |  |  |  | > 40 µM |  | 1.1 µM |  |  |
| CC(C)=Cn1cc(/C=C/C(=O)CC(=O)C(=O)O)c2ccccc21 | > 40 µM |  | 9 µM |  |  | 30 µM | > 40 µM |  |  |  |  |  |  | > 40 µM |  | 13.8 µM |  |  |
| CN(C)C(=O)Cn1cc(/C=C/C(=O)CC(=O)C(=O)O)c2ccccc21 | > 40 µM |  | 40 µM |  |  | > 40 µM | > 40 µM |  |  |  |  |  |  | > 40 µM |  | 8.9 µM |  |  |
| CCCn1cc(/C=C/C(=O)CC(=O)C(=O)O)c2ccccc21 | > 40 µM |  | > 40 µM |  |  | 50 µM | > 40 µM |  |  |  |  |  |  | > 40 µM |  | 3.1 µM |  |  |
| CCOC(=O)C(=O)CC(=O)/C=C/c1cc(C(=O)c2ccc(F)cc2)c[nH]1 | > 40 µM |  | > 40 µM |  |  | 6.3 µM | 11 µM |  |  |  |  |  |  | > 40 µM |  | 4.1 µM |  |  |
| O=C(/C=C/c1cc(C(=O)c2ccccc2)cn1Cc1ccccc1)CC(=O)C(=O)O | > 40 µM |  | 20 µM |  |  | > 40 µM | > 40 µM |  |  |  |  |  |  | > 40 µM |  | 16 µM |  |  |
| O=C(/C=C/c1cn(Cc2ccc(O)cc2)c2ccccc12)CC(=O)C(=O)O | > 40 µM | 0.45 µM | > 40 µM | inactive |  | 20 µM | > 40 µM |  |  |  |  |  | 0.5 µM | > 40 µM |  | 0.9 µM | Active |  |
